Assay [1] has as its system MDA-MB-435. The assay is described as follows: Cytotoxicity against human MDA-MB-435 cells assessed as reduction in cell viability at 50 uM by cell titer 96 aqueous one solution cell proliferation assay. It is filed as functional, cell-based.
For assay [2], the system named is MDA-MB-231. The assay is described as follows: Cytotoxicity against human MDA-MB-231 cells assessed as reduction in cell viability at 50 uM by cell titer 96 aqueous one solution cell proliferation assay. The assay is classed as functional, cell-based.
The subject of assay [3] is OVCAR-3. The assay is described as follows: Cytotoxicity against human OVCAR3 cells assessed as reduction in cell viability at 50 uM by cell titer 96 aqueous one solution cell proliferation assay. The assay is classed as functional, cell-based.
For assay [4], the system named is Nannizzia gypsea. The assay is described as follows: Antifungal activity against Microsporum gypseum at 25 ug/disc incubated for 5 days by agar disk diffusion method. It is filed as functional. The note with it: 120 h, read-out: DIZ. In a few lines: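 Conidia of M. gypseum, kept on Sabouraud dextrose agar, were harvested in sterile water and adjusted to 0.5–1.0 OD at 600 nm (~10^5 cells/mL). The suspension was seeded onto Mueller-Hinton agar with 2% glucose and 0.5 µg/ml methylene blue. Compounds in DMSO were loaded at 25 µg per 6 mm paper disk. Inhibition-zone diameters (mm) were read after 5 d, as mean ± SD of four replicates.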

For assay [5], the system named is MDA-MB-435. The assay is described as follows: Cytotoxicity against human MDA-MB-435 cells assessed as reduction in cell viability by cell titer 96 aqueous one solution cell proliferation assay. The assay is classed as functional, cell-based. In a few lines:
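Cells were grown in RPMI 1640 with 10% FBS and penicillin/streptomycin at 37°C under 5% CO2. Log-phase cells were trypsinized, washed twice, seeded at 5,000 per well and incubated overnight. Compounds were added at final 20, 4, 0.8, 0.16 and 0.032 µM in 0.5% DMSO and incubated for 72 h at 37 °C. Viability was read by MTS-type absorbance assay as % survival versus DMSO control. Vinblastine served as positive control.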

The subject of assay [6] is Huh7.5.1. The assay is described as follows: Cytotoxicity against human Huh7.5.1 cells assessed as reduction in cell viability by ATPlite assay. The note with it: Huh-7.5.1.
The test system of assay [7] is OVCAR-3. The assay is described as follows: Cytotoxicity against human OVCAR3 cells assessed as reduction in cell viability by cell titer 96 aqueous one solution cell proliferation assay. The assay is classed as functional, cell-based.

The source made the active and inactive calls. The calls are words filed in the database; no cut-off is given here.

With `COC1=CC(=O)C[C@@H](C)[C@]12Oc1c(Cl)c(O)cc(OC)c1C2=O`, the outcome in assay [1], in assay [2] and in assay [3] was inactive. Also, the zone of inhibition at 25 µg/disc in assay [4] turned out to be 0 mm.

Regarding `COC1=CC(=O)C[C@@H](C)[C@]12Oc1c(F)c(OC)cc(OC)c1C2=O`, the IC50 in assay [5] is 22 µM; in assay [6], 10 to 25 µM. In addition, the result in assay [2] and in assay [3] was inactive. For the same molecule, the zone of inhibition at 25 µg/disc in assay [4] amounted to 34 mm.

On to `COC1=CC(=O)[C@H](O)[C@@H](C)[C@]12Oc1cc(OC)cc(OC)c1C2=O`, for which the outcome in assay [1], in assay [2] and in assay [3] was inactive. The zone of inhibition at 25 µg/disc in assay [4] worked out at 0 mm.

`COC1=CC(=O)C2=C(O[C@]3(C2=O)C(OC)=CC(=O)C[C@H]3C)C1(F)Cl` (mixture of isomers): the result in assay [1], in assay [2] and in assay [3] was inactive. Moreover, the zone of inhibition at 25 µg/disc in assay [4] was determined as 0 mm.

`COC1=CC(=O)C[C@@H](C)[C@]12Oc1cc(OC)cc(OC)c1C2=O`: the outcome in assay [1], in assay [2] and in assay [3] was inactive. Also, the zone of inhibition at 25 µg/disc in assay [4] came out at 0 mm.

Take `COC1=CC(=O)[C@H](O)[C@@H](C)[C@]12Oc1cc(OC)c(F)c(OC)c1C2=O`: the outcome in assay [1], in assay [2] and in assay [3] was inactive. Moreover, in assay [4], the zone of inhibition at 25 µg/disc stood at 0 mm.

With `COC1=CC(=O)[C@H](O)[C@@H](C)[C@]12Oc1c(Cl)c(OC)cc(OC)c1C2=O`, the outcome in assay [1], in assay [2] and in assay [3] was inactive. In addition, the zone of inhibition at 25 µg/disc in assay [4] came out at 0 mm.

On to `COC1=CC(=O)C[C@@H](C)[C@]12Oc1cc(O)cc(OC)c1C2=O`, for which the outcome in assay [1], in assay [2] and in assay [3] was inactive. For the same molecule, the zone of inhibition at 25 µg/disc in assay [4] stood at 0 mm.

In the case of `COC1=CC(=O)[C@H](O)[C@@H](C)[C@]12Oc1c(F)c(OC)cc(OC)c1C2=O`, the result in assay [1], in assay [2] and in assay [3] was inactive. In addition, the zone of inhibition at 25 µg/disc in assay [4] worked out at 0 mm.

`COC1=CC(=O)C[C@@H](C)[C@]12Oc1c(Cl)c(OC)cc(OC)c1C2=O` [GRISEOFULVIN]: the figures for the half-inhibitory concentration (IC50) in assay [5], in assay [7] and in assay [6] were 6.4 µM, 48.5 µM and 10 to 25 µM, respectively. Further, in assay [2], the outcome was inactive. Moreover, the zone of inhibition at 25 µg/disc in assay [4] was determined as 35 mm.

As for `COC1=CC(=O)C[C@@H](C)[C@]12Oc1cc(OC)c(F)c(OC)c1C2=O`, the outcome in assay [1], in assay [2] and in assay [3] was inactive. Also, the zone of inhibition at 25 µg/disc in assay [4] was 0 mm.

Turning to `COC1=CC(=O)C[C@@H](C)[C@]12Oc1c(Cl)c(OC)c(F)c(OC)c1C2=O`, the result in assay [1], in assay [2] and in assay [3] was inactive. In addition, the zone of inhibition at 25 µg/disc in assay [4] came to 23 mm.

Values taken from ChEMBL document CHEMBL4043171, “Chemoselective fluorination and chemoinformatic analysis of griseofulvin: Natural vs fluorinated fungal metabolites” (Bioorg Med Chem, 2017).
